≈ marks a conversion by molar mass, not a printed value. Calls of active or inactive are those of the source. The rule behind the calls is not given here. Positions of bridges follow the written chain, without caps; N, C: chain ends. Residues, ends and D or L forms follow the SMILES beside them.
Key:
[1] = system: Enterococcus faecalis; assay: Antibacterial activity against Enterococcus faecalis ATCC 19433; format: functional, organism-based
[2] = system: Staphylococcus aureus; assay: Antibacterial activity against Staphylococcus aureus ATCC 6538; format: functional, organism-based
[3] = system: Escherichia coli; assay: Antibacterial activity against Escherichia coli MC4100 up to 250 uM after 24 hrs by liquid growth inhibition assay; format: functional, organism-based
Procedure, shortened: (§1)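 Liquid broth microdilution in LB. Peptide stocks were made in 20% methanol/water (1 or 2.5 mM), then serially doubled in water to final 0.01–100 or 0.5–250 µM. Inoculum was diluted to OD620 0.02–0.05. Plates ran 24 h at 37 °C and were read at OD620. MIC was the lowest concentration giving 100% growth inhibition (0.05 AU). Triplicate wells, three repeat experiments.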

[4] = system: Escherichia coli; assay: Antibacterial activity against Escherichia coli DH5alpha up to 250 uM after 24 hrs by liquid growth inhibition assay; format: functional, organism-based; details: DH5[alpha]; procedure, shortened: as §1
[5] = system: Salmonella enterica subsp. enterica serovar Choleraesuis; assay: Antibacterial activity against Salmonella choleraesuis ATCC 10708 up to 250 uM after 24 hrs by liquid growth inhibition assay; format: functional
[6] = system: Salmonella paratyphi; assay: Antibacterial activity against Salmonella paratyphi up to 250 uM after 24 hrs by liquid growth inhibition assay; format: functional, organism-based; details: Salmonella enterica subsp. enterica serovar Paratyphi A
[7] = system: Salmonella enterica subsp. enterica serovar Montevideo; assay: Antibacterial activity against Salmonella montevideo 20 up to 250 uM after 24 hrs by liquid growth inhibition assay; format: functional; procedure, shortened: as §1
[8] = system: Salmonella enterica subsp. enterica serovar Heidelberg; assay: Antibacterial activity against Salmonella heidelberg ATCC 8326 up to 250 uM after 24 hrs by liquid growth inhibition assay; format: functional; procedure, shortened: as §1
[9] = system: Salmonella typhimurium; assay: Antibacterial activity against Salmonella Typhimurium ATCC 13311 up to 250 uM after 24 hrs by liquid growth inhibition assay; format: functional, organism-based; details: Salmonella enterica subsp. enterica serovar Typhimurium; procedure, shortened: as §1
[10] = system: Salmonella typhimurium; assay: Antibacterial activity against Salmonella Typhimurium AFLB 25 up to 250 uM after 24 hrs by liquid growth inhibition assay; format: functional, organism-based; details: Salmonella enterica subsp. enterica serovar Typhimurium; procedure, shortened: as §1
[11] = system: Salmonella enteritidis; assay: Antibacterial activity against Salmonella enteritidis AFLB 81 up to 250 uM after 24 hrs by liquid growth inhibition assay; format: functional, organism-based; details: Salmonella enterica subsp. enterica serovar Enteritidis; procedure, shortened: as §1
[12] = system: Salmonella enteritidis; assay: Antibacterial activity against Salmonella enteritidis AFLB 41 up to 250 uM after 24 hrs by liquid growth inhibition assay; format: functional, organism-based; details: Salmonella enterica subsp. enterica serovar Enteritidis; procedure, shortened: as §1
[13] = system: Salmonella enteritidis; assay: Antibacterial activity against Salmonella enteritidis AFLB 11 up to 250 uM after 24 hrs by liquid growth inhibition assay; format: functional, organism-based; details: Salmonella enterica subsp. enterica serovar Enteritidis; procedure, shortened: as §1
[14] = system: Salmonella enteritidis; assay: Antibacterial activity against Salmonella enteritidis ATCC 13076 up to 250 uM after 24 hrs by liquid growth inhibition assay; format: functional, organism-based; details: Salmonella enterica subsp. enterica serovar Enteritidis; procedure, shortened: as §1
[15] = system: Salmonella enteritidis; assay: Antibacterial activity against Salmonella enteritidis PT8 up to 250 uM after 24 hrs by liquid growth inhibition assay; format: functional, organism-based; details: Salmonella enterica subsp. enterica serovar Enteritidis; procedure, shortened: as §1
[16] = system: Salmonella enterica subsp. enterica serovar Newport; assay: Antibacterial activity against Salmonella newport clinical isolate up to 250 uM after 24 hrs by liquid growth inhibition assay; format: functional; procedure, shortened: as §1
[17] = Cytotoxicity against human MDA-MB-435 cells assessed as cell viability at 0.3 to 100 uM after 24 hrs by MTT assay; format: cell-based; details: read-out: Activity
Procedure, shortened: (§2)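 MTT assay. MDA-MB-435 cells were kept in RPMI 1640 and MCF7 cells in DMEM, both with 10% FBS, penicillin and streptomycin, at 37 °C and 5% CO2. Cells were seeded at 1×10^4/well and grown 24 h. Samples came from 1 mM stocks in 10% DMSO/water, twofold diluted to 0.3125–100 µM, and applied for 24 h. MTT (5 mg/mL) was added for 3.5 h, then DMSO solubilization and A570. Viability is relative to untreated cells; triplicate, mean.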

[18] = Cytotoxicity against human MCF7 cells assessed as cell viability at 0.3 to 100 uM after 24 hrs by MTT assay; format: cell-based; details: read-out: Activity; procedure, shortened: as §2
[19] = Stability of the compound at 200 uM after overnight incubation by spot on lawn method in the presence of chymotrypsin; format: ADME
[20] = Stability of the compound at 150 uM after 30 mins by RP-HPLC analysis in the presence of pepsin; format: ADME; details: 0.5 h
Procedure, shortened: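 Peptide (150 µM) was incubated at 37 °C with pepsin (4% w/w) in 0.1 N HCl. Aliquots taken at 0 and 30 min were quenched into 0.1 N NaOH/70% methanol and centrifuged. Supernatant was analysed by C18 RP-HPLC (15–50% isopropanol/water, 0.05% TFA, 35 min, UV 220 nm). Fragments were identified by MALDI-TOF.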

[21] = Bactericidal activity against Salmonella newport clinical isolate after 24 hrs; format: functional, Salmonella enterica subsp. enterica serovar Newport; details: Salmonella enterica
Procedure, shortened: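 For MBC, 10 µL from each clear well of the 24 h, 37 °C LB broth-dilution plate was spread on LB agar and incubated 24 h at 37 °C. MBC was the lowest concentration giving no growth on agar.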

[22] = Antibacterial activity against Salmonella newport clinical isolate after 24 hrs by liquid growth inhibition assay; format: functional, Salmonella enterica subsp. enterica serovar Newport; details: Salmonella enterica; procedure, shortened: as §1
[23] = system: Salmonella enterica subsp. enterica serovar Newport; assay: Inhibition of oxygen consumption in Salmonella newport clinical isolate at 30 uM after 35 mins by Gilson Clarke oxygraph analysis; format: functional
Procedure, shortened: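 Cells were held 35 min at 37 °C with peptide at the stated concentration. Respiration rate over the next 5 min was measured polarographically with a Clark electrode oxygraph at 37 °C. Results are percent of a peptide-free control; three independent experiments, mean ± SD.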

[24] = Thermostability in boiling water after 3 hrs; format: physicochemical; details: buffer

Row | Structure (SMILES) | Activity [1] | Activity [2] | Activity [3] | Activity [4] | Activity [5] | Activity [6] | Activity [7] | Activity [8] | Activity [9] | Activity [10] | Activity [11] | Activity [12] | Activity [13] | Activity [14] | Activity [15] | Activity [16] | viability at 24 h, up to 100 µM [17] | viability at 24 h, up to 100 µM [18] | other results
1 | CC[C@H](C)[C@H](NC(=O)[C@@H]1CCCN1C(=O)CNC(=O)CNC(=O)[C@H](CCCNC(=N)N)NC(=O)CNC(=O)[C@@H](NC(=O)[C@H](Cc1ccccc1)NC(=O)[C@H](Cc1ccc(O)cc1)NC(=O)[C@@H]1CSSC[C@H](N)C(=O)NCC(=O)N[C@@H](C)C(=O)N[C@@H](Cc2ccccc2)C(=O)N[C@@H](Cc2cnc[nH]2)C(=O)N[C@@H](C(C)C)C(=O)N2CCC[C@H]2C(=O)N1)C(C)C)C(=O)N[C@@H](CO)C(=O)N[C@@H](Cc1ccccc1)C(=O)O (H-CGAFHVPCYFVGRGGPISF-OH; disulfide 1-8) | inactive | inactive | inactive | inactive | inactive | inactive | inactive | inactive | inactive | inactive | inactive | inactive | inactive | inactive | inactive | inactive | > 90% | > 90% | –
2 | CC[C@H](C)[C@H](NC(=O)[C@@H]1CCCN1C(=O)[C@@H](NC(=O)CNC(=O)[C@H](CCCNC(=N)N)NC(=O)CNC(=O)[C@@H](NC(=O)[C@H](Cc1ccccc1)NC(=O)[C@H](Cc1ccc(O)cc1)NC(=O)[C@@H]1CSSC[C@H](N)C(=O)NCC(=O)N[C@@H](C)C(=O)NCC(=O)N[C@@H](Cc2ccccc2)C(=O)N[C@@H](Cc2cnc[nH]2)C(=O)N[C@@H](C(C)C)C(=O)N2CCC[C@H]2C(=O)N1)C(C)C)[C@@H](C)O)C(=O)N[C@@H](CO)C(=O)N[C@@H](Cc1ccccc1)C(=O)N[C@@H](Cc1ccc(O)cc1)C(=O)NCC(=O)O (H-CGAGFHVPCYFVGRGTPISFYG-OH; disulfide 1-9) | inactive | inactive | inactive | inactive | inactive | inactive | inactive | inactive | inactive | inactive | inactive | inactive | inactive | inactive | inactive | – | > 90% | > 90% | Stability [19]: Unstable; Stability [20]: Unstable; MBC [21]: 62.5 µM (≈ 146 µg/mL); MIC [22]: 30 µM (≈ 70 µg/mL); inhibition [23]: inactive; Stability [24]: Unstable
3 | CC[C@H](C)[C@H](NC(=O)CNC(=O)[C@@H](NC(=O)[C@H](Cc1ccccc1)NC(=O)[C@H](Cc1ccc(O)cc1)NC(=O)[C@@H]1CSSC[C@H](N)C(=O)NCC(=O)N[C@@H](C)C(=O)NCC(=O)N[C@@H](CCCCN)C(=O)N[C@@H](C(C)C)C(=O)N2CCC[C@H]2C(=O)N1)C(C)C)C(=O)NCC(=O)N[C@H](C(=O)N1CCC[C@H]1C(=O)N[C@H](C(=O)N[C@@H](CO)C(=O)N[C@@H](Cc1ccccc1)C(=O)N[C@@H](CCC(=O)O)C(=O)NCC(=O)O)[C@@H](C)CC)[C@@H](C)O (H-CGAGKVPCYFVGIGTPISFEG-OH; disulfide 1-8) | inactive | inactive | inactive | inactive | inactive | inactive | inactive | inactive | inactive | inactive | inactive | inactive | inactive | inactive | inactive | inactive | 75% | 75% | –
4 | CC[C@H](C)[C@H](NC(=O)CNC(=O)[C@@H](NC(=O)[C@H](Cc1ccccc1)NC(=O)[C@H](Cc1ccc(O)cc1)NC(=O)[C@@H]1CSSC[C@H](N)C(=O)NCC(=O)N[C@@H](C)C(=O)N[C@@H](CCCCN)C(=O)N[C@@H](Cc2cnc[nH]2)C(=O)N[C@@H](C(C)C)C(=O)N2CCC[C@H]2C(=O)N1)C(C)C)C(=O)NCC(=O)N[C@H](C(=O)N1CCC[C@H]1C(=O)N[C@H](C(=O)N[C@@H](CO)C(=O)N[C@@H](Cc1ccccc1)C(=O)N[C@@H](CCC(=O)O)C(=O)O)[C@@H](C)CC)[C@@H](C)O (H-CGAKHVPCYFVGIGTPISFE-OH; disulfide 1-8) | inactive | inactive | inactive | inactive | inactive | inactive | inactive | inactive | inactive | inactive | inactive | inactive | inactive | inactive | inactive | inactive | – | 75% | –
5 | CC[C@H](C)[C@@H]1NC(=O)[C@@H]2CCCN2C(=O)CNC(=O)CNC(=O)[C@H](CCCNC(=N)N)NC(=O)CNC(=O)[C@H](C(C)C)NC(=O)[C@H](Cc2ccccc2)NC(=O)[C@H](Cc2ccc(O)cc2)NC(=O)[C@@H]2CSSC[C@H](NC(=O)[C@H](CCC(=O)O)NC1=O)C(=O)NCC(=O)N[C@@H](C)C(=O)NCC(=O)N[C@@H](Cc1cnc[nH]1)C(=O)N[C@@H](C(C)C)C(=O)N1CCC[C@H]1C(=O)N2 (cyclo(AGHVPCYFVGRGGPIECG); disulfide 6-17) | inactive | inactive | inactive | inactive | inactive | inactive | inactive | inactive | inactive | inactive | inactive | inactive | inactive | inactive | inactive | inactive | > 90% | > 90% | –
